pIC50: −log10 of the molar value. The source made the active and inactive calls. The calls are words filed in the database; no cut-off is given here.
Columns and labels:
Homo sapiens = species: Homo sapiens; assay: (§1) Inhibition of TNFalpha activated NF-kappaB dependent transactivation of HIV-1 LTR Luc in 5.1 cells; format: cell-based
Summary of the method: (§2)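 A T cell line stably carrying HIV-1 LTR-driven luciferase was preincubated with increasing concentrations for 30 min, then stimulated with TNFα (2 ng/mL) for 6 h. Cells were lysed in Tris-phosphate buffer pH 7.8 with Triton X-100. Luciferase was read and normalized to Bradford protein (RLU/µg) after subtracting lysis-buffer background. Results are fold induction over untreated cells, with at least three repeats.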

[1] = as §1; format: cell-based; settings: Homo sapiens; summary of the method: as §2
Monocyte [2] = assay: Inhibition of IL1-beta production in LPS-stimulated human primary monocytes by ELISA; format: functional
Summary of the method: (§3)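 Primary monocytes from healthy donors were seeded at (1-2) × 10^6 cells/well at 37 °C/5% CO2. Nonadherent cells were removed and the medium replaced with RPMI-1640 plus 1% human serum. Cells were preincubated with increasing compound concentrations for 30 min, then stimulated with LPS (10 ng/mL) for 24 h. Supernatants were cleared at 10000g for 10 min. Cytokines were measured by ELISA and PGE2 by EIA.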

Monocyte [3] = assay: Inhibition of IL8 production in LPS-stimulated human primary monocytes by ELISA; format: functional
Monocyte [4] = assay: Inhibition of TNFalpha production in LPS-stimulated human primary monocytes by ELISA; format: functional; summary of the method: as §3
Monocyte [5] = assay: Inhibition of PGE2 production in LPS-stimulated human primary monocytes by ELISA; format: functional; summary of the method: as §3
[6] = tested on: Human immunodeficiency virus 1; assay: Inhibition of VSV-pseudotyped HIV1 replication in Jurkat T cells; format: functional, organism-based
Summary of the method: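 Jurkat T cells (10^6/mL) pretreated 30 min with increasing concentrations before infection with VSV-pseudotyped pNL4-3.Luc.R-E- virus (Env-, Vpr-; stock made in 293T cells), 200 ng HIV-1 gag p24 per culture. After 24 h the cells were washed twice in PBS and luciferase activity in the lysates was read as % of infected untreated cells. Mean ± SD of three independent experiments.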

Monocyte [7] = assay: Inhibition of IL6 production in LPS-stimulated human primary monocytes by ELISA; format: functional; summary of the method: as §3

For C=C(CO)[C@@H]1Cc2cc(C(C)=O)ccc2O1, the Activity (Homo sapiens) was “inactive”.

For C=C(CO)[C@H]1Oc2ccc(C(C)=O)cc2[C@H]1OC(C)=O, the Activity (Homo sapiens) was “inactive”.

With C=C(COC(C)=O)[C@@H]1Cc2cc(C(C)=O)ccc2O1 the Activity (Homo sapiens) was “inactive”.

In the case of C=C(COC(C)=O)[C@H]1Oc2ccc(C(C)=O)cc2[C@H]1OC(C)=O, the Activity (Homo sapiens) was “inactive”.

For CCC(C)C(=O)C(C)c1oc(=O)c(C)c(O)c1C (stereo not drawn), the Activity (Homo sapiens) was “inactive”.

With CCc1oc(=O)c(Cc2c(O)c(CC=C(C)C)c(O)c(C(C)=O)c2O)c(O)c1C [ARZANOL] the pIC50 [1] was 5.30, the pIC50 (Monocyte [2]) was 5.25 and the pIC50 (Monocyte [3]) was 4.66. The pIC50 (Monocyte [4]) was 5.04, the pIC50 (Monocyte [5]) was 4.73 and the Activity [6] was “Dose-dependent effect”. The pIC50 (Monocyte [7]) was 4.88.

In the case of CCc1oc(=O)c(Cc2c(O)c(C)c(CC)oc2=O)c(O)c1C [HELIPYRONE], the pIC50 [1] was 5.06.
